Source: ChEMBL document CHEMBL3526125, “P-glycoprotein increases portal bioavailability of loperamide in mouse by reducing first-pass intestinal metabolism” (Drug Metab Dispos, 2013)

Key:
[1] = Portal bioavailability in P-gp deficient CF-1 mouse at 0.47 mg/kg through oral gavage; format: ADME, organism-based; conditions: in vivo
Summary of the method: (§1)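 Portal vein-cannulated, anesthetized CF-1 or Mdr1a1-/- mice given oral loperamide 0.23, 0.47 or 0.94 mg/kg. Portal and systemic plasma converted to blood concentration using a blood:plasma ratio of 0.71. M_portal = Q_portal (1.45 mL/min) × AUC_portal(0–4 h). M_systemic is subtracted to give M_absorbed, and F_G = M_absorbed/dose. n=6.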

CYP3A [2] = test: Drug metabolism in P-gp competent CF-1 mouse intestine assessed as CYP3A-mediated […] by LC-MS/MS analysis; format: ADME, tissue-based
Summary of the method: (§2)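 Jejunum from fasted CF-1 or Mdr1a1-/- mice mounted in diffusion chambers in oxygenated KBR at 37°C; tissue used if TEER ≥250 Ω·cm². Apical loperamide 0.75–125 µM in KBR with 0.1% EtOH for 90 min. Monodemethyl- plus didemethyl-loperamide summed across tissue, AP and BL by LC-MS/MS. Fitted to Michaelis–Menten for Vmax and Km. n=3 mice × 4 tissues.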

[3] = Portal bioavailability in P-gp deficient CF-1 mouse at 0.23 mg/kg through oral gavage by LC-MS/MS analysis in presence of 1 mM ABT CYP3A inhibitor; format: ADME, organism-based; conditions: in vivo
Summary of the method: (§3)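 Mice received oral ABT 50 mg/kg 3 h before study, plus another 50 mg/kg co-administered with loperamide 0.23 mg/kg in 300 µL 0.9% NaCl with 1% EtOH. Portal and jugular sampling over 240 min. F_G = (portal minus systemic-returned mass)/dose, using portal flow 1.45 mL/min and blood:plasma ratio 0.71. n=6.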

[4] = Portal bioavailability in P-gp competent CF-1 mouse at 0.47 mg/kg through oral gavage; format: ADME, organism-based; conditions: in vivo; summary of the method: as §1
[5] = Portal bioavailability in P-gp competent CF-1 mouse at 0.23 mg/kg through oral gavage; format: ADME, organism-based; conditions: in vivo; summary of the method: as §1
CYP3A [6] = test: Drug metabolism in P-gp deficient CF-1 mouse intestine assessed as CYP3A-mediated […] by LC-MS/MS analysis; format: ADME, tissue-based; summary of the method: as §2
[7] = AUC (0 to 240 mins) in P-gp deficient CF-1 mouse plasma at 0.47 mg/kg through oral gavage; format: ADME, organism-based; parameters: time < 4 hr, dose 0.47 mg/kg, route oral
Summary of the method: (§4)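 Male CF-1 (P-gp competent) or Mdr1a1-/- mice, overnight-fasted, on ketamine/xylazine anesthesia held at 37°C, portal vein-cannulated. Loperamide 0.23, 0.47 or 0.95 mg/kg by oral gavage in 300 µL 0.9% NaCl with 1% EtOH. Serial 20 µL portal blood samples over 240 min. Plasma loperamide quantified by LC-MS/MS. AUC0–240 min reported as mean ± SD, n=6.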

[8] = AUC in P-gp competent CF-1 mouse plasma at 0.23 mg/kg through systemic exposure; format: ADME, organism-based; parameters: dose 0.23 mg/kg
Summary of the method: (§5)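 Overnight-fasted, ketamine/xylazine-anesthetized CF-1 or Mdr1a1-/- mice with jugular vein cannulae. Loperamide 0.23 or 0.47 mg/kg by oral gavage in 300 µL 0.9% NaCl with 1% EtOH. Jugular blood (20 µL) taken at 10, 30, 60, 120, 180 and 240 min. Plasma loperamide measured by LC-MS/MS. AUC0–240 min, n=6.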

[9] = Portal bioavailability in P-gp deficient CF-1 mouse at 0.94 mg/kg through oral gavage; format: ADME, organism-based; conditions: in vivo; summary of the method: as §1
[10] = AUC in P-gp deficient CF-1 mouse plasma at 0.47 mg/kg through systemic exposure; format: ADME, organism-based; parameters: dose 0.47 mg/kg; summary of the method: as §5
[11] = AUC (0 to 240 mins) in P-gp deficient CF-1 mouse plasma at 0.94 mg/kg through oral gavage; format: ADME, organism-based; parameters: time < 4 hr, dose 0.94 mg/kg, route oral; summary of the method: as §4
[12] = AUC (0 to 240 mins) in P-gp competent CF-1 mouse plasma at 0.94 mg/kg through oral gavage; format: ADME, organism-based; parameters: time < 4 hr, dose 0.94 mg/kg, route oral; summary of the method: as §4
[13] = Drug metabolism in P-gp competent CF-1 mouse intestine assessed as CYP3A-mediated metabolite formation […]; format: ADME, tissue-based; conditions: excised jejunum tissue
[14] = AUC in P-gp competent CF-1 mouse plasma at 0.47 mg/kg through systemic exposure; format: ADME, organism-based; parameters: dose 0.47 mg/kg; summary of the method: as §5
[15] = Portal bioavailability in P-gp competent CF-1 mouse at 0.23 mg/kg through oral gavage by LC-MS/MS analysis in presence of 1 mM ABT CYP3A inhibitor; format: ADME, organism-based; conditions: in vivo; summary of the method: as §3
[16] = AUC (0 to 240 mins) in P-gp competent CF-1 mouse plasma at 0.47 mg/kg through oral gavage; format: ADME, organism-based; parameters: time < 4 hr, dose 0.47 mg/kg, route oral; summary of the method: as §4
[17] = AUC in P-gp deficient CF-1 mouse plasma at 0.23 mg/kg through systemic exposure; format: ADME, organism-based; parameters: dose 0.23 mg/kg; summary of the method: as §5
[18] = AUC (0 to 240 mins) in P-gp competent CF-1 mouse plasma at 0.23 mg/kg through oral gavage; format: ADME, organism-based; parameters: time < 4 hr, dose 0.23 mg/kg, route oral; summary of the method: as §4
[19] = Drug metabolism in P-gp deficient CF-1 mouse intestine assessed as CYP3A-mediated metabolite formation […]; format: ADME, tissue-based; conditions: excised jejunum tissue
[20] = AUC (0 to 240 mins) in P-gp deficient CF-1 mouse plasma at 0.23 mg/kg through oral gavage; format: ADME, organism-based; parameters: time < 4 hr, dose 0.23 mg/kg, route oral; summary of the method: as §4
[21] = Portal bioavailability in P-gp deficient CF-1 mouse at 0.23 mg/kg through oral gavage; format: ADME, organism-based; conditions: in vivo; summary of the method: as §1
[22] = AUC (0 to 120 mins) in P-gp competent CF-1 mouse plasma at 0.4 mg/kg through oral gavage in presence of 1 mM ABT CYP3A inhibitor; format: ADME, organism-based; parameters: time < 2 hr, dose 0.4 mg/kg, route oral
[23] = Drug metabolism in P-gp deficient CF-1 mouse intestine assessed as CYP3A-mediated metabolite formation measured per cm'2 of tissue by LC-MS/MS analysis in presence of 100 uM Cyp3a oxidative metabolism inhibitor troleandomycin; format: ADME, tissue-based
[24] = Drug metabolism in P-gp competent CF-1 mouse intestine assessed as CYP3A-mediated metabolite formation measured per cm'2 of tissue by LC-MS/MS analysis in presence of 100 uM Cyp3a oxidative metabolism inhibitor troleandomycin; format: ADME, tissue-based
[25] = AUC (0 to 120 mins) in P-gp competent CF-1 mouse plasma at 0.4 mg/kg through oral gavage; format: ADME, organism-based; parameters: time < 2 hr, dose 0.4 mg/kg, route oral
Summary of the method: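 Mice were anaesthetised with IP ketamine 140 mg/kg and xylazine 15 mg/kg, kept at 37°C, and portal vein-cannulated. Pretreatment was saline or oral ABT at 50 mg/kg. Portal-circulation AUC0–120 min was calculated.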

SMILES: CN(C)C(=O)C(CCN1CCC(O)(c2ccc(Cl)cc2)CC1)(c1ccccc1)c1ccccc1 [LOPERAMIDE]
- Fg [1]: 1.1%
- Km (CYP3A [2]): 22 µM
- Fg [3]: 28%
- Fg [4]: 1.7%
- Fg [5]: 2.6%
- Km (CYP3A [6]): 4.5 µM
- AUC(0-t) at 4 h [7]: 7 ng·h/mL
- AUC [8]: 0.933 ng·h/mL
- Fg [9]: 17%
- AUC [10]: 4.33 ng·h/mL
- AUC(0-t) at 4 h [11]: 95 ng·h/mL
- AUC(0-t) at 4 h [12]: 81.7 ng·h/mL
- Vmax [13]: 31 pmol/min/cm²
- AUC [14]: 0.517 ng·h/mL
- Fg [15]: 3.6%
- AUC(0-t) at 4 h [16]: 4.48 ng·h/mL
- AUC [17]: 1.03 ng·h/mL
- AUC(0-t) at 4 h [18]: 4.43 ng·h/mL
- Vmax [19]: 30 pmol/min/cm²
- AUC(0-t) at 4 h [20]: 1.5 ng·h/mL
- Fg [21]: 0.4%

SMILES: C[C@]12CC[C@H]3[C@@H](CCC4=CC(=O)CC[C@@]43C)[C@@H]1CC[C@@H]2O [TESTOSTERONE]
- AUC(0-t) at 2 h [22]: 1 ng·h/mL
- Vmax [23]: 0.5 pmol/min
- Vmax [24]: 0.5 pmol/min
- AUC(0-t) at 2 h [25]: 43.3 ng·h/mL
